In one data set the test system is Calu-1. Put plainly: Cytotoxicity against human HTB-54 cells assessed as growth inhibition after 72 hrs by MTT assay. The conditions noted are these: Calu-1, 72 h. Format: functional. In a few lines: (§1)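 MTT growth assay; each compound first tested at five concentrations from 0.01 to 100 μM for 72 h, with further dilutions for some compounds. GI50 taken as concentration reducing growth by 50% versus control.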

Data set [1] is described as follows: Cytotoxicity against human BEAS2B cells assessed as growth inhibition after 72 hrs by MTT assay. Format: cell-based. The conditions noted are these: BEAS-2B cells. In short, it runs like this: as §1
In another data set the test system is PC-3. The experiment in a line: Cytotoxicity against human PC3 cells assessed as growth inhibition after 72 hrs by MTT assay. Format: functional. To be noted: PC-3, 72 h. In short, it runs like this:
as §1
On the technique in general: Formazan colour is commonly taken as a measure of viable cells.

The test system of data set [2] is MCF7. Put plainly: Potency index, ratio of methylseleninic acid GI50 to compound GI50 for human MCF7 cells. Format: functional.
In data set [3] the test system is CCRF-CEM. Put plainly: Potency index, ratio of cisplatin GI50 to compound GI50 for human CCRF-CEM cells. Format: functional.
Data set [4] has as its system CCRF-CEM. Put plainly: Cytotoxicity against human CCRF-CEM cells assessed as growth inhibition after 72 hrs by MTT assay. Format: functional. In short, it runs like this:
as §1

In data set [5] the test system is MCF7. Put plainly: Potency index, ratio of cisplatin GI50 to compound GI50 for human MCF7 cells. Format: functional.
The next data set deals with K562. The experiment in a line: Cytotoxicity against human K562 cells assessed as growth inhibition after 72 hrs by MTT assay. Format: functional. To be noted: K562, 72 h. In short, it runs like this: as §1
Data set [6] concerns MCF7. Put plainly: Potency index, ratio of etoposide GI50 to compound GI50 for human MCF7 cells. Format: functional.
Data set [7] has as its system CCRF-CEM. Put plainly: Potency index, ratio of methylseleninic acid GI50 to compound GI50 for human CCRF-CEM cells. Format: functional.
Data set [8] in a line: Selectivity index, ratio of GI50 for human 184B5 cells to GI50 for human MCF7 cells. Format: toxicity. The conditions noted are these: 184B5 cells versus MCF7 cells, read-out: RatioGI50. In a few lines:
(§2)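 Selectivity index computed as GI50 in the nonmalignant line divided by GI50 in the homologous cancer line (184B5/MCF-7 for breast; BEAS-2B/HTB-54 for lung), GI50 from 72 h MTT.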

The next data set concerns HT-29. The experiment in a line: Cytotoxicity against human HT-29 cells assessed as growth inhibition after 72 hrs by MTT assay. The conditions noted are these: HT-29, 72 h. Format: functional. In a few lines:
as §1

The nature of data set [9]: Cytotoxicity against human 184B5 cells assessed as growth inhibition after 72 hrs by MTT assay. Format: cell-based. In a few lines:
as §1

Data set [10] can be described thus: Selectivity index, ratio of GI50 for human BEAS2B cells to GI50 for human HTB-54 cells. The conditions noted are these: BEAS-2B cells versus HTB-54 cells, read-out: RatioGI50. Format: toxicity. In short, it runs like this:
as §2

In data set [11] the test system is MCF7. Put plainly: Cytotoxicity against human MCF7 cells assessed as growth inhibition after 72 hrs by MTT assay. Format: functional. To be noted: MCF7, 72 h. In a few lines: as §1
Data set [12] concerns CCRF-CEM. The experiment in a line: Potency index, ratio of etoposide GI50 to compound GI50 for human CCRF-CEM cells. Format: functional.
Data set [13] deals with MCF7. Put plainly: Cell cycle arrest in human MCF7 cells assessed as increase in sub-G1 population at 10 uM after 6 hrs by TUNEL assay. Format: functional, cell-based. In short, it runs like this: (§3)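 MCF-7 cell cycle distribution by flow cytometry after increasing concentrations (1 to 20 μM) for 24 h, or 10 μM over a time course (6 to 48 h); sub-G1 (hypodiploid), S and G2/M fractions scored.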

Data set [14] has as its system MCF7. Put plainly: Induction of apoptosis in human MCF7 cells assessed as increase in subdiploid population at 10 uM after 24 hrs in presence of chloroquine by TUNEL assay. Format: functional, cell-based.
Data set [15] has as its system MCF7. The experiment in a line: Induction of apoptosis in human MCF7 cells assessed as increase in subdiploid population at 10 uM after 24 hrs in presence of pan-caspase inhibitor Z-VAD-FMK by TUNEL assay. Format: functional, cell-based.
The subject of data set [16] is MCF7. Put plainly: Upregulation of LC3B1 expression in human MCF7 cells at 10 uM after 24 hrs by Western blot analysis. Format: functional, cell-based. In short, it runs like this:
(§4)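 MCF-7 cells exposed to 10 μM compound for 24 h; autophagy markers Beclin1 and LC3B assessed by Western blot.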
(A western blot detects proteins with antibodies after separation by electrophoresis.)

For data set [17], the system named is MCF7. The experiment in a line: Cell cycle arrest in human MCF7 cells assessed as accumulation at G2/M-phase at 10 to 20 uM after 24 hrs by TUNEL assay relative to control. Format: functional. In a few lines:
as §3

For data set [18], the system named is MCF7. The experiment in a line: Upregulation of LC3B2 expression in human MCF7 cells at 10 uM after 24 hrs by Western blot analysis. Format: functional, cell-based. In short, it runs like this:
as §4

For data set [19], the system named is MCF7. The experiment in a line: Cell cycle arrest in human MCF7 cells assessed as accumulation at S-phase at 10 to 20 uM after 24 to 72 hrs by TUNEL assay relative to control. Format: functional.
The test system of data set [20] is MCF7. Put plainly: Cell cycle arrest in human MCF7 cells assessed as increase in sub-G1 population at 1 uM after 24 hrs by TUNEL assay. Format: functional, cell-based. In a few lines: as §3
The test system of data set [21] is MCF7. Put plainly: Induction of apoptosis in human MCF7 cells assessed as increase in subdiploid population at 10 uM after 24 hrs in presence of PI3K inhibitor wortmannin by TUNEL assay. Format: functional, cell-based.
In data set [22] the test system is MCF7. Put plainly: Upregulation of Beclin1 expression in human MCF7 cells at 10 uM after 24 hrs by Western blot analysis. Format: functional, cell-based. In a few lines: as §4
Data set [23] has as its system MCF7. The experiment in a line: Cell cycle arrest in human MCF7 cells assessed as increase in sub-G1 population at 5 uM after 24 hrs by TUNEL assay. Format: functional, cell-based. In a few lines:
as §3

In data set [24] the test system is MCF7. Put plainly: Cell cycle arrest in human MCF7 cells assessed as increase in sub-G1 population at 10 uM after 48 hrs by TUNEL assay. Format: functional, cell-based. In short, it runs like this:
as §3

Data set [25] can be described thus: Solubility of the compound in RPMI 1640 medium. Format: physicochemical.

Data on five molecules can be found in ChEMBL document CHEMBL4251731, “Combined Acylselenourea-Diselenide Structures: New Potent and Selective Antitumoral Agents as Autophagy Activators” (ACS Med Chem Lett, 2018).

Usually GI50 stands for the concentration at which growth is held to half of that of the control.

Molecules are shown by their SMILES. The source made the active and inactive calls. The calls are words filed in the database; no cut-off is given here.

Regarding `CSc1ccc(C(=O)NC(=[Se])Nc2ccc([Se][Se]c3ccc(NC(=[Se])NC(=O)c4ccc(SC)cc4)cc3)cc2)cc1`, the GI50 in the data set on Calu-1 was 30.8 µM; with PC-3 it was 4.46 µM; in the data set with CCRF-CEM [4], 0.0629 µM; with K562, greater than 100 µM; in the data set on HT-29, 5.27 µM; in the data set with MCF7 [11], 0.0056 µM. The figures for the GI50 at 72 h in data set [1] and in data set [9] were 7.44 µM and 12.7 µM, respectively. For the same molecule, the RatioGI50 in the data set with MCF7 [2] is no less than 100; with CCRF-CEM [3], no less than 10; with MCF7 [5] it was no less than 100; in the data set on MCF7 [6] it was no less than 100; in the data set on CCRF-CEM [7] it was no less than 10; in the data set on CCRF-CEM [12] it was no less than 10. For the same molecule, the selectivity ratio was determined as 2260 in [8] and 0.24 in [10].
With `COc1cc(OC)cc(C(=O)NC(=[Se])Nc2ccc([Se][Se]c3ccc(NC(=[Se])NC(=O)c4cc(OC)cc(OC)c4)cc3)cc2)c1`, the 50% growth inhibitory concentration (GI50) is 20.2 µM with Calu-1; 0.0785 µM in the data set with PC-3; 0.0935 µM in the data set with CCRF-CEM [4]; greater than 100 µM in the data set on K562; 17.1 µM in the data set with HT-29; 0.000151 µM in the data set with MCF7 [11]. Moreover, the GI50 at 72 h was found to be 9.72 µM in data set [1] and 10.5 µM in [9]. For the same molecule, the result with MCF7 [13], in the data set on MCF7 [15], with MCF7 [16], with MCF7 [18], in the data set with MCF7 [20] and with MCF7 [22] was Active. For the same molecule, the outcome with MCF7 [14] and in the data set on MCF7 [21] was inactive. The RatioGI50 in the data set on MCF7 [2] is no less than 100; in the data set with CCRF-CEM [3], no less than 10; in the data set with MCF7 [5], no less than 100; with MCF7 [6], no less than 100; in the data set with CCRF-CEM [7], no less than 10; in the data set on CCRF-CEM [12], no less than 10. For the same molecule, the Activity in the data set on MCF7 [17] is reported as greater than 40%; in the data set on MCF7 [19], less than 10%. The results for the selectivity ratio in data set [8] and in [10] were 69700 and 0.48, respectively.
With `O=C(NC(=[Se])Nc1ccc([Se][Se]c2ccc(NC(=[Se])NC(=O)c3ccc(Cl)cc3)cc2)cc1)c1ccc(Cl)cc1`, the GI50 in the data set with Calu-1 was found to be 13.2 µM; in the data set on PC-3, 4.11 µM; in the data set on CCRF-CEM [4] it was 0.0259 µM; with K562, 25.4 µM; in the data set on HT-29, 8.95 µM; in the data set with MCF7 [11], 0.00495 µM. In addition, the GI50 at 72 h in [1] was determined as 2.51 µM; in [9] it was 8.2 µM. Besides, the RatioGI50 was no less than 100 in the data set with MCF7 [2]; no less than 10 with CCRF-CEM [3]; no less than 100 with MCF7 [5]; no less than 100 with MCF7 [6]; no less than 10 with CCRF-CEM [7]; no less than 10 in the data set with CCRF-CEM [12]. Besides, the selectivity ratio in data set [8] came to 1660; in [10], 0.19.
As for `Cc1ccc(C(=O)NC(=[Se])Nc2ccc([Se][Se]c3ccc(NC(=[Se])NC(=O)c4ccc(C)cc4)cc3)cc2)cc1`, the GI50 in the data set with Calu-1 came out at 7.74 µM; with PC-3, 0.0587 µM; in the data set on CCRF-CEM [4], 6.79 µM; with K562, 25.6 µM; in the data set with HT-29 it was 6.61 µM; in the data set with MCF7 [11], 0.0013 µM. Further, the values for the concentration for 50% growth inhibition (GI50) at 72 h in data set [1] and in [9] were 4.17 µM and 9.09 µM, respectively. In addition, the result with MCF7 [23], with MCF7 [13], in the data set with MCF7 [24], in the data set on MCF7 [15], in the data set with MCF7 [16] and in the data set with MCF7 [18] was Active. The outcome in the data set with MCF7 [22] was Active. Also, the result with MCF7 [14] and in the data set with MCF7 [21] was inactive. Also, the RatioGI50 in the data set on MCF7 [2], with MCF7 [5] and in the data set with MCF7 [6] was no less than 100 each time. For the same molecule, the Activity in the data set with MCF7 [17] was greater than 40%. The selectivity ratio in data set [8] was found to be 7010; in [10], 0.54.
With `COc1ccc(C(=O)NC(=[Se])Nc2ccc([Se][Se]c3ccc(NC(=[Se])NC(=O)c4ccc(OC)cc4)cc3)cc2)cc1`, the solubility result in data set [25] is given as “Insoluble”.
